Test results taken from PMC4976804 (Current Alzheimer research, 2015).

Legend:
N2a cells = experiment: Cell viability of uninduced N2a cells in the presence of compounds; format: cell-based; conditions: 60 µM compound, 4 days 37°C, untreated = 100%
Summary of the method: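 Uninduced N2a cells (no tau expression) grown 4 days at 37 °C in culture medium with test compound at 60 µM, or at several concentrations from 0 to 60 µM. Viability measured by MTT assay per kit instructions. Values normalised to the uninduced compound-untreated sample (100%).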

[1] = tested on: inducible N2aTau^4RDΔK280 cells; experiment: Inhibition of Tau aggregation in inducible N2a cells, ThS+ cells counted by FACS; format: cell-based
Summary of the method: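 Inducible N2a-Tau4RDΔK280 cells in suspension, with 0.0005% (12 µM) ThS added. Tau induced with 1 µg/ml doxycycline. Compound at 60 µM, or 0–60 µM, for 4 days at 37 °C. Floating and adherent cells pooled, pelleted and PBS-washed. ThS+ cells counted by flow cytometry (ex 495/em 519 nm). Induced DMSO-treated sample set to 100%.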

Question: Which “viability N2a cells (MTT)” value (N2a cells) does the source give for `O=C(NNc1nc(-c2ccc([N+](=O)[O-])cc2)cs1)c1ccc2nc[nH]c2c1` [BSc3094] here?
Answer: 101.9 ± 3.8%

Question: And the “amount of ThS-positive cells (FACS), in words” value ([1]; 15 µM in the medium, 4 days, N2a cells expressing K18ΔK280)?
Answer: decreases

Question: What about the “reduction of Tau^4RDΔK280 aggregation in N2a cells compared to control” value ([1]; 60 µM compound, ThS+ cells by FACS) of the same compound?
Answer: 93%

Question: And the “effectiveness in reducing aggregation in N2a cells relative to the best hits” value ([1]; compared to our best hits)?
Answer: 2-3
